This note sets out measurements from PMC10797327 (RSC Advances, 2024).

A short description of one data set: MTT cell viability assay. Type of data set: cell-based, murine. The note with it: mouse, RAW264.7 macrophage cells. The method in brief: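 RAW264.7 cells are cultured with test compound for 48 h, then viability is measured. CC50 is the concentration that reduces viability to 50%.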
The test system of a further data set is IL-1β. The data set is described as follows: IL-1β production in LPS-stimulated RAW264.7 cells. The format is cell-based. Particulars: Mus musculus, RAW264.7, 48 h, read-out: IC50 IL-1β. The method in brief:
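RAW264.7 macrophages stimulated with LPS and cultured for 48 h with test compound. Cytokine production is measured, and IC50 is taken as the concentration that reduces cytokine production by 50%.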

SMILES strings stand for the structures. pIC50: −log10 of the molar value.

As for `CC(=O)Oc1cccc2c1C(=O)c1c(OC(C)=O)cc(C(=O)O)cc1C2=O` [Diacerein, diacerein], the CC50 – broadly, the concentration giving 50% cytotoxicity – at 48 h in the data set “MTT cell viability assay” came out at 151 µM. The pIC50 (usually the IC50 on a negative log10 scale, so that one unit is a factor of ten) in the data set on IL-1β was 4.58.
